Data as given in ChEMBL document CHEMBL3046131, “Synthesis and quantitative structure-activity relationship (QSAR) study of novel isoxazoline and oxime derivatives of podophyllotoxin as insecticidal agents” (2012).

Experiments:
Assay type in all cases: functional
Mythimna separata [1] = assay: Insecticidal activity against pre-third-instar larvae of Mythimna separata (Oriental armyworm) in wheat leaves at 1 mg/mL after 5 days by leaf-dipping method; conditions: 120 h
How it was run: (§1)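 Compounds dissolved in acetone at 1 mg/mL. Fresh wheat leaves dipped 3 s, then dried at room conditions. Acetone-only leaves served as blank control and toosendanin as positive control. Ten larvae per dish fed treated leaves, replenished when consumed, for 48 h. Untreated fresh leaves were then given until adult emergence. Held at 25 ± 2 °C, 65−80% RH, 12 h/12 h light/dark. Activity calculated by formula.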

Mythimna separata [2] = assay: Insecticidal activity against pre-third-instar larvae of Mythimna separata (Oriental armyworm) in wheat leaves at 1 mg/mL after 20 days by leaf-dipping method; conditions: 480 h; how it was run: as §1
Mythimna separata [3] = assay: Insecticidal activity against pre-third-instar larvae of Mythimna separata (Oriental armyworm) in wheat leaves at 1 mg/mL after 33 days by leaf-dipping method; conditions: 792 h; how it was run: as §1

Compound	mortality at 1000 µg/mL (Mythimna separata [1])	mortality at 1000 µg/mL (Mythimna separata [2])	mortality at 1000 µg/mL (Mythimna separata [3])
CCCCNC(=O)[C@@H]1[C@H](c2cc(OC)c(OC)c(OC)c2)c2cc3c(cc2C2=NOC[C@H]21)OCO3	0%	0%	10.3%
COc1cc([C@@H]2c3cc4c(cc3/C(=N\O)[C@H]3COC(=O)[C@H]23)OCO4)cc(OC)c1OC	10%	24.1%	34.5%
COC(=O)[C@@H]1[C@H](c2cc(OC)c(OC)c(OC)c2)c2cc3c(cc2C2=NOC[C@H]21)OCO3	23.3%	31%	41.4%
CCOC(=O)[C@@H]1[C@H](c2cc(OC)c(OC)c(OC)c2)c2cc3c(cc2C2=NOC[C@H]21)OCO3	20%	31%	44.8%
CCCCOC(=O)[C@@H]1[C@H](c2cc(OC)c(OC)c(OC)c2)c2cc3c(cc2C2=NOC[C@H]21)OCO3	23.3%	34.5%	58.6%
CCCCCCCCOC(=O)[C@@H]1[C@H](c2cc(OC)c(OC)c(OC)c2)c2cc3c(cc2C2=NOC[C@H]21)OCO3	30%	34.5%	37.9%
COc1cc([C@@H]2c3cc4c(cc3C3=NOC[C@H]3[C@@H]2C(=O)OCCc2ccccc2)OCO4)cc(OC)c1OC	20%	27.6%	41.4%
COc1cc([C@@H]2c3cc4c(cc3C3=NOC[C@H]3[C@@H]2C(=O)OCc2ccccc2)OCO4)cc(OC)c1OC	23.3%	31%	37.9%
COc1ccc(COC(=O)[C@@H]2[C@H](c3cc(OC)c(OC)c(OC)c3)c3cc4c(cc3C3=NOC[C@H]32)OCO4)cc1	26.7%	37.9%	44.8%
COc1cc([C@@H]2c3cc4c(cc3C3=NOC[C@H]3[C@@H]2C(=O)OCc2cccc(F)c2)OCO4)cc(OC)c1OC	23.3%	34.5%	34.5%
COc1cc([C@@H]2c3cc4c(cc3C3=NOC[C@H]3[C@@H]2C(=O)OCc2ccc([N+](=O)[O-])cc2)OCO4)cc(OC)c1OC	23.3%	24.1%	27.6%
COc1cc([C@@H]2c3cc4c(cc3C3=NOC[C@H]3[C@@H]2COC=O)OCO4)cc(OC)c1OC	0%	10.3%	24.1%
CCCC(=O)OC[C@@H]1[C@H](c2cc(OC)c(OC)c(OC)c2)c2cc3c(cc2C2=NOC[C@H]21)OCO3	6.7%	13.8%	34.5%
CCCCCCCC(=O)OC[C@@H]1[C@H](c2cc(OC)c(OC)c(OC)c2)c2cc3c(cc2C2=NOC[C@H]21)OCO3	0%	6.9%	17.2%
COc1cc([C@@H]2c3cc4c(cc3C3=NOC[C@H]3[C@@H]2COC(=O)Cc2ccccc2)OCO4)cc(OC)c1OC	6.7%	6.9%	20.7%
COc1cc([C@@H]2c3cc4c(cc3C3=NOC[C@H]3[C@@H]2COC(=O)c2ccccc2)OCO4)cc(OC)c1OC	26.7%	27.6%	41.4%
COc1ccc(C(=O)OC[C@@H]2[C@H](c3cc(OC)c(OC)c(OC)c3)c3cc4c(cc3C3=NOC[C@H]32)OCO4)cc1	6.7%	13.8%	37.9%
COc1cc([C@@H]2c3cc4c(cc3C3=NOC[C@H]3[C@@H]2COC(=O)c2cccc(F)c2)OCO4)cc(OC)c1OC	23.3%	34.5%	55.2%

Compound	mortality at 1000 µg/mL (Mythimna separata [1])	mortality at 1000 µg/mL (Mythimna separata [2])	mortality at 1000 µg/mL (Mythimna separata [3])
COc1cc([C@@H]2c3cc4c(cc3C3=NOC[C@H]3[C@@H]2COC(=O)c2ccc([N+](=O)[O-])cc2)OCO4)cc(OC)c1OC	26.7%	37.9%	58.6%
COc1cc([C@@H]2c3cc4c(cc3/C(=N/OS(=O)(=O)c3ccc(C)cc3)[C@H]3COC(=O)[C@@H]23)OCO4)cc(OC)c1OC	20%	34.5%	44.8%
CCc1ccc(S(=O)(=O)O/N=C2/c3cc4c(cc3[C@@H](c3cc(OC)c(OC)c(OC)c3)[C@@H]3C(=O)OC[C@H]23)OCO4)cc1	3.3%	17.2%	27.6%
COc1ccc(S(=O)(=O)O/N=C2/c3cc4c(cc3[C@@H](c3cc(OC)c(OC)c(OC)c3)[C@@H]3C(=O)OC[C@H]23)OCO4)cc1	0%	3.5%	24.1%
COc1cc([C@@H]2c3cc4c(cc3/C(=N/OS(=O)(=O)c3ccc(Cl)cc3)[C@H]3COC(=O)[C@@H]23)OCO4)cc(OC)c1OC	26.7%	37.9%	55.2%
COc1cc([C@@H]2c3cc4c(cc3/C(=N/OS(=O)(=O)c3ccc(Br)cc3)[C@H]3COC(=O)[C@@H]23)OCO4)cc(OC)c1OC	0%	10.3%	27.6%
COc1cc([C@@H]2c3cc4c(cc3/C(=N/OS(=O)(=O)c3cccc([N+](=O)[O-])c3)[C@H]3COC(=O)[C@@H]23)OCO4)cc(OC)c1OC	0%	3.5%	13.8%
COc1cc([C@@H]2c3cc4c(cc3/C(=N/OS(=O)(=O)c3ccc(Cl)c([N+](=O)[O-])c3)[C@H]3COC(=O)[C@@H]23)OCO4)cc(OC)c1OC	0%	3.5%	13.8%
COc1cc([C@@H]2c3cc4c(cc3/C(=N/OS(C)(=O)=O)[C@H]3COC(=O)[C@@H]23)OCO4)cc(OC)c1OC	0%	17.2%	24.1%
COc1cc([C@@H]2c3cc4c(cc3/C(=N/O)[C@H]3COC(=O)[C@@H]23)OCO4)cc(OC)c1OC	0%	6.9%	17.2%
COc1cc([C@@H]2c3cc4c(cc3/C(=N/OS(=O)(=O)c3ccccc3)[C@H]3COC(=O)[C@@H]23)OCO4)cc(OC)c1OC	0%	6.9%	24.1%
COc1cc([C@@H]2c3cc4c(cc3C3=NOC[C@H]3[C@@H]2C(=O)O)OCO4)cc(OC)c1OC	20%	31%	41.4%
COc1cc([C@@H]2c3cc4c(cc3C3=NOC[C@H]3[C@@H]2CO)OCO4)cc(OC)c1OC [ISOXAZOLOPODOPHYLLOL]	20%	20.7%	37.9%
COc1cc([C@@H]2c3cc4c(cc3C(=O)[C@H]3COC(=O)[C@@H]23)OCO4)cc(OC)c1OC [PICROPODOPHYLLONE]		20.7%	27.6%
COc1cc([C@@H]2c3cc4c(cc3[C@H](O)[C@H]3COC(=O)[C@H]23)OCO4)cc(OC)c1OC [PODOFILOX]	3.3%	10.3%	37.9%
COc1cc([C@@H]2c3cc4c(cc3C(=O)[C@H]3COC(=O)[C@H]23)OCO4)cc(OC)c1OC [PODOPHYLLOTOXONE]	6.7%	3.5%	17.2%
CC(=O)O[C@@H]1C[C@H](O)[C@@]23CO[C@@H](O)[C@]1(C)[C@@H]2C[C@@H](O)[C@]1(C)[C@@H]3C(=O)[C@H](OC(C)=O)[C@@]2(C)[C@H](c3ccoc3)C[C@H]3O[C@]321 [TOOSENDANIN]	6.7%	13.8%	44.8%
